Assay [1] concerns the target T1, Metabotropic glutamate receptor 5 (Rattus norvegicus, UniProt P31424). Briefly: (§1) Positive allosteric modulator activity at rat mGlu5 receptor expressed in HEK293 cells assessed as potentiation of glutamate-induced response relative to glutamate. It counts as cell-based.
In assay [2] the target is Metabotropic glutamate receptor 5 (Rattus norvegicus) (UniProt P31424). Briefly: Positive allosteric modulator activity at rat mGlu5 receptor expressed in HEK293 cells assessed as fold shift in glutamate induced response at 10 uM. It counts as cell-based.
Sequence of Metabotropic glutamate receptor 5 (Rattus norvegicus) (P31424 21-1203 limits assumed): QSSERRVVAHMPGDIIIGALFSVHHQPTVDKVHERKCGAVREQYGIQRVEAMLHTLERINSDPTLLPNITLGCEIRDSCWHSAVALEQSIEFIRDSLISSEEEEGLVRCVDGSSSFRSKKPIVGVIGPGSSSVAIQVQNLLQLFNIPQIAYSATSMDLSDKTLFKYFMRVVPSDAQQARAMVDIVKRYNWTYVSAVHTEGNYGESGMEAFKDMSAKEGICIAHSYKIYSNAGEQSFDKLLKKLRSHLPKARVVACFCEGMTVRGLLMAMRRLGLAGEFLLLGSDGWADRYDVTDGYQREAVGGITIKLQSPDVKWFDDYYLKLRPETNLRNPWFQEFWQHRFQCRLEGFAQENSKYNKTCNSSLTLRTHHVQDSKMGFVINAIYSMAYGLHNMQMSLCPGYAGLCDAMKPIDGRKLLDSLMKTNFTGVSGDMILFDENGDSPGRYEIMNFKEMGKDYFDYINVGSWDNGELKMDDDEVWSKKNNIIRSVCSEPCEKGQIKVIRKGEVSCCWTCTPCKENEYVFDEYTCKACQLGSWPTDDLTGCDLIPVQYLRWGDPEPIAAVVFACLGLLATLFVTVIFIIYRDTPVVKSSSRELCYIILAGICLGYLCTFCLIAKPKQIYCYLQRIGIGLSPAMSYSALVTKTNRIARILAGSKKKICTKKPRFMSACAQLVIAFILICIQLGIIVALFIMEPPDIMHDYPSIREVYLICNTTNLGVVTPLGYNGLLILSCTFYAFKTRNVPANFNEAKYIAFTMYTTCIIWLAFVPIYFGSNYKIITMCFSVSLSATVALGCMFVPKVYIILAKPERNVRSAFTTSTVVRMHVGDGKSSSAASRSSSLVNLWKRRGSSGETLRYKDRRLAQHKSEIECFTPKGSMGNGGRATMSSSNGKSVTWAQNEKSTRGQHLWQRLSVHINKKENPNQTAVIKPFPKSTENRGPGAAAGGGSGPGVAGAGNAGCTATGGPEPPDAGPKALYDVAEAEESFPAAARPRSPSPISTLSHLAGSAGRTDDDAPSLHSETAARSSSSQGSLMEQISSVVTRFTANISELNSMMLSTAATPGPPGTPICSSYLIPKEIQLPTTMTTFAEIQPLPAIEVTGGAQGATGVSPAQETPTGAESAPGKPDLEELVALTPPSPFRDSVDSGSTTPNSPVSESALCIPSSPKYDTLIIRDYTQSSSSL
Assay [3] addresses T1, Metabotropic glutamate receptor 5. The assay is described as follows: Antagonist activity at rat mGlu5 receptor expressed in HEK293 cells assessed as inhibition of glutamate-induced response. It counts as functional, cell-based.
The target in assay [4] is Metabotropic glutamate receptor 5 (Rattus norvegicus) (UniProt P31424). The assay is described as §1. It counts as cell-based.
In assay [5] the target is Metabotropic glutamate receptor 7 (Homo sapiens, UniProt Q14831). The assay is described as follows: Antagonist activity at mGlu7 receptor. It counts as functional.
The target in assay [6] is Metabotropic glutamate receptor 1 (Homo sapiens, UniProt Q13255). The assay is described as follows: Antagonist activity at mGlu1 receptor. It counts as functional.
Assay [7] addresses Metabotropic glutamate receptor 8 (Homo sapiens, UniProt O00222). The assay is described as follows: Antagonist activity at mGlu8 receptor. It counts as functional.
Assay [8] addresses Metabotropic glutamate receptor 3 (Homo sapiens, UniProt Q14832). Briefly: Antagonist activity at mGlu3 receptor. It counts as functional.
Assay [9] relates to Rattus norvegicus. Briefly: Antipsychotic activity in Sprague-Dawley rat assessed as reversal of amphetamine-induced hyperlocomotion administered ip 30 mins before amphetamine-challenge. In kind it is functional, organism-based. An outline of the steps: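 Rats were given the test compound i.p. at 3, 10 or 30 mg/kg in 10% Tween 80 vehicle. Thirty minutes later they received amphetamine, 1 mg/kg s.c. Locomotor activity was then measured. Test compound or vehicle alone was also assessed without amphetamine.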

The target in assay [10] is Metabotropic glutamate receptor 2 (Homo sapiens, UniProt Q14416). The assay is described as follows: Antagonist activity at mGlu2 receptor. It counts as functional.
Sequence of Metabotropic glutamate receptor 2 (Q14416 whole entry): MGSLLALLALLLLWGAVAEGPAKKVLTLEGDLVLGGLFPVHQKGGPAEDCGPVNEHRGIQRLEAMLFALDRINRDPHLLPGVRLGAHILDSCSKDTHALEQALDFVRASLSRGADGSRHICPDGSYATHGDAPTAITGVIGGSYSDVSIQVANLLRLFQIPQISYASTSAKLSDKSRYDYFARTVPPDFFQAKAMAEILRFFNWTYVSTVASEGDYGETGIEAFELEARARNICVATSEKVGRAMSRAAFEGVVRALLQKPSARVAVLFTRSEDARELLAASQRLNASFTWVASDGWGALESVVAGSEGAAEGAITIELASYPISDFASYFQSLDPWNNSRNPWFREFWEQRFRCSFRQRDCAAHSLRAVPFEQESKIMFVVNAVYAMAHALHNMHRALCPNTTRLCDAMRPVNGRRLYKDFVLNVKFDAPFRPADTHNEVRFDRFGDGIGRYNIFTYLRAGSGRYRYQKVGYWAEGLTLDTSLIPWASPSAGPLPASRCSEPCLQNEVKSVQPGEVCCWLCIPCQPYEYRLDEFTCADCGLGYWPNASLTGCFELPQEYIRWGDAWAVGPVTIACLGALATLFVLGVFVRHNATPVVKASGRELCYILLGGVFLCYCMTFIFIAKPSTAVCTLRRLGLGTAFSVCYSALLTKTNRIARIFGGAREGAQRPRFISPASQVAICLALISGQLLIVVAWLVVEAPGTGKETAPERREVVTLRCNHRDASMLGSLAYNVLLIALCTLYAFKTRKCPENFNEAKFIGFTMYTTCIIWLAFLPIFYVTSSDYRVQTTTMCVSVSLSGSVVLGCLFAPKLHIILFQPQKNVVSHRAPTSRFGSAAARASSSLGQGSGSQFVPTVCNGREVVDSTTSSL
In assay [11] the target is Metabotropic glutamate receptor 5 (Rattus norvegicus) (UniProt P31424). Briefly: Antagonist activity at rat mGlu5 receptor expressed in HEK293 cells assessed as inhibition of glutamate-induced response at 10 uM. In kind it is functional, cell-based. Also on record: scale not given: the % may be the effect or the level left.
Assay [12] addresses Metabotropic glutamate receptor 4 (Homo sapiens, UniProt Q14833). Briefly: Antagonist activity at mGlu4 receptor. It counts as functional.
The test system of assay [13] is Rattus norvegicus. Briefly: Anxiolytic activity against ip dosed Sprague-Dawley rat Geller-Seifter conflict model assessed as increase in punished response. In kind it is functional, organism-based. An outline of the steps: (§2)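 Modified Geller-Seifter conflict schedule with punished and unpunished components. Animals were tested on 1, 3, 10 and 30 mg/kg and on vehicle. Read-out was the number of responses in each component, as mean ± SEM for eighteen animals. Analysis used ANOVA with Newman-Keuls post hoc comparison to vehicle.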

Assay [14] concerns Rattus norvegicus. Briefly: Anxiolytic activity against Sprague-Dawley rat Geller-Seifter conflict model assessed as increase punished response rate at 30 mg/kg, ip. It counts as functional. The conditions noted are these: route intraperitoneal. A digest of the protocol:
as §2

Activity calls are given as the source filed them. The rule behind the calls is not given here.

T1 sequence (P31424 whole entry): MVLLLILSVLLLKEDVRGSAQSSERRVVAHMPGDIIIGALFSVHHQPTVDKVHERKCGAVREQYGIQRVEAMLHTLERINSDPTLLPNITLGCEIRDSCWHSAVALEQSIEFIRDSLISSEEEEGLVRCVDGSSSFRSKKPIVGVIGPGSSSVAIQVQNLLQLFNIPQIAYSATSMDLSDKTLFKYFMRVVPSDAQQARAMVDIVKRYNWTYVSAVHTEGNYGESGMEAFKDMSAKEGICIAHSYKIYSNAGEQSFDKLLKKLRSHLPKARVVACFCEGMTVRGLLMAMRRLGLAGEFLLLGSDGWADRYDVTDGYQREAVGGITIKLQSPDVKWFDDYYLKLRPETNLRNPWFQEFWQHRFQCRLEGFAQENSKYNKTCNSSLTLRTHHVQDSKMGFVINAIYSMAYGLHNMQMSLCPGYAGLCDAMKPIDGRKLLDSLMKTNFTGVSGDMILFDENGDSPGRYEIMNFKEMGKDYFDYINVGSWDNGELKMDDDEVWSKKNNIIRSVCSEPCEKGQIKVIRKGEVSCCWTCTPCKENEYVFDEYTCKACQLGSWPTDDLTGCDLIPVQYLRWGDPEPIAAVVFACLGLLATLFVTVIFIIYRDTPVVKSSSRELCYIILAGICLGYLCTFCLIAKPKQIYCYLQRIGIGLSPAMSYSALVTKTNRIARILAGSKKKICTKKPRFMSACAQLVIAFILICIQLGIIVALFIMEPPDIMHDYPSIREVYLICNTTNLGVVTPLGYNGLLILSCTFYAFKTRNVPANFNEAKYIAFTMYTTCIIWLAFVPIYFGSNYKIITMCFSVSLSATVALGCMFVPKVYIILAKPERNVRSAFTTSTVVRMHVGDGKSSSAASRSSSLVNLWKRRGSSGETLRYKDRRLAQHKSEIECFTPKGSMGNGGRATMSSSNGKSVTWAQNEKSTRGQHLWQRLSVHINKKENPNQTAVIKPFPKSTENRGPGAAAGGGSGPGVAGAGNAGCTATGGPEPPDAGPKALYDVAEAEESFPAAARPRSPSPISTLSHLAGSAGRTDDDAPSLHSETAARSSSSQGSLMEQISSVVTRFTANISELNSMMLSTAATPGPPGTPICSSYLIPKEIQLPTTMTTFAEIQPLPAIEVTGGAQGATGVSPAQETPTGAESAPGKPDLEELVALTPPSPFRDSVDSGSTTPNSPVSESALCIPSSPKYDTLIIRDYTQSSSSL
Sequence of Metabotropic glutamate receptor 3 (Q14832 whole entry): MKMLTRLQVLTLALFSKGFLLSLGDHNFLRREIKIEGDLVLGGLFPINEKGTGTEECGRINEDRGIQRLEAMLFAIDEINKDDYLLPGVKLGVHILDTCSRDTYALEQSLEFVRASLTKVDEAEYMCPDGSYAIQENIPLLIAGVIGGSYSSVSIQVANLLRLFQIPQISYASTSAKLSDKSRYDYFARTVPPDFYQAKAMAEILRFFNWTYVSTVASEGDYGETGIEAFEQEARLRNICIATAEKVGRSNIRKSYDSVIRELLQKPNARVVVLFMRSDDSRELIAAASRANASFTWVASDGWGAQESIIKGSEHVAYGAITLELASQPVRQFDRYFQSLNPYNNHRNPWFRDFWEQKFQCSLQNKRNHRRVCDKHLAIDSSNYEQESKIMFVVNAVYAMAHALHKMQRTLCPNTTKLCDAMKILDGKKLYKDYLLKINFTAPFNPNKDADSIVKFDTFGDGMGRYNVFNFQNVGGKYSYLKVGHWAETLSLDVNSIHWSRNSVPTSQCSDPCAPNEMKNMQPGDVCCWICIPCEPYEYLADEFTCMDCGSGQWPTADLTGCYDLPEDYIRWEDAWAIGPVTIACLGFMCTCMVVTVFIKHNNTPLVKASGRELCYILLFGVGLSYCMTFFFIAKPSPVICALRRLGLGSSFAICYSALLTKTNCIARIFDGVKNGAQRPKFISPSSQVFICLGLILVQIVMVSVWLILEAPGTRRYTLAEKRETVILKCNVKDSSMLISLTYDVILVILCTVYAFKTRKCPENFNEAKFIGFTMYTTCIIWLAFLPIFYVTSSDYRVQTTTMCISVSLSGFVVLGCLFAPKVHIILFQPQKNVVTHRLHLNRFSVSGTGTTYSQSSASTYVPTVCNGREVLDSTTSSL
Sequence of Metabotropic glutamate receptor 8 (O00222 whole entry): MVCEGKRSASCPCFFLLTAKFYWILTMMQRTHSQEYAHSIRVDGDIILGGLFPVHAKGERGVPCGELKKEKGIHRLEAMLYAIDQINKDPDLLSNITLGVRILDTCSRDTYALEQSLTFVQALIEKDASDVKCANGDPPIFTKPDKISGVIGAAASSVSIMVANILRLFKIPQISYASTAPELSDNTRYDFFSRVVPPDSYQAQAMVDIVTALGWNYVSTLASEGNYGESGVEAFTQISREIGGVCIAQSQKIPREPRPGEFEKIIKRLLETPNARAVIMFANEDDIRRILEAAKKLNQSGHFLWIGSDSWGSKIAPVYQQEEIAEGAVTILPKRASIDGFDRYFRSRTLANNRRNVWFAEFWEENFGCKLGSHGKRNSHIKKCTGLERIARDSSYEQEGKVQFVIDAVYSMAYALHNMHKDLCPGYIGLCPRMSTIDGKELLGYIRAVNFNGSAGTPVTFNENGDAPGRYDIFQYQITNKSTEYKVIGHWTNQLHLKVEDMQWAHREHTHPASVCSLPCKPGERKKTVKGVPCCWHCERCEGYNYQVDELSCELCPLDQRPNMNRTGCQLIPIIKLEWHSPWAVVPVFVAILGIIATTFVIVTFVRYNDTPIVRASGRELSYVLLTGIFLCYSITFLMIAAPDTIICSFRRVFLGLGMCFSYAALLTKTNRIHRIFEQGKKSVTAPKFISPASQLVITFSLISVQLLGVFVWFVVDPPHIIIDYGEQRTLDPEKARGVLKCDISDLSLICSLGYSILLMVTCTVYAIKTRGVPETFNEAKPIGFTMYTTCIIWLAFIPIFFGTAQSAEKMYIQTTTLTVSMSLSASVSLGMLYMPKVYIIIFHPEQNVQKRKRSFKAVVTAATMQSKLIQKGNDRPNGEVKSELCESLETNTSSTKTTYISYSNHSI

As a reminder, the EC50 is the concentration at which the effect is half-maximal. For `Cc1cccc(C#Cc2cnc(C)nc2)c1`, the EC50 result in [1] (hek293) is listed as “Not Active”.

With `Cc1ccc(C#Cc2cnc(C(C)(C)C)nc2)cc1`, the EC50 result in assay [1] (hek293) is reported as “Not Active”.

Turning to `Cc1ncc(C#Cc2ccccc2)cn1`, the EC50 entry in [1] (hek293) was “Not Active”.

For `CNc1ncc(C#Cc2ccc(C)cc2)cn1`, the fold change (FC) in assay [2] was determined as 5.7. For the same compound, the EC50 in [1] (read-out: EC50) was 704 nM.

In general, IC50 refers to the concentration needed to halve the response being measured. `Cc1ccc(C#Cc2ncccn2)cc1`: the IC50 in assay [3] (read-out: IC50) was above 10000 nM. In [4], the result was inactive.

As for `CNc1ncc(C#Cc2cccc(C)c2)cn1`, in [2], the fold change (FC) was determined as 5.9. Further, in [1] (read-out: EC50), the EC50 is 21.1 nM.

`Cc1cccc(C#Cc2cnc(C(C)(C)C)nc2)c1`: the EC50 entry in assay [1] (hek293) was “Not Active”.

Turning to `CCc1ncc(C#Cc2cccc(C)c2)cn1`, the EC50 result in assay [1] (hek293) was “Not Active”.

As to `CC(C)(C)c1ncc(C#Cc2ccccc2)cn1`, the fold change (FC) in [2] amounted to 6. For the same compound, in assay [1] (read-out: EC50), the EC50 stood at 247 nM.

On to `C(#Cc1cncnc1)c1ccccc1`, for which the IC50 in assay [3] (read-out: IC50) is 486 nM. The Activity in [4] turned out to be 29%.

As to `CNc1ncc(C#Cc2ccccc2)cn1`, the fold change (FC) in assay [2] came out at 15. Besides, the EC50 in assay [1] (read-out: EC50) was 14.3 nM. Besides, the IC50 in assay [5], in [6], in [7], in assay [8] and in assay [10] was above 10000 nM throughout. In the assay on Rattus norvegicus [9], the Activity entry was “Dose-dependent effect”.

Take `Cc1cccc(C#Cc2ncccn2)c1`: the Activity in [11] was 100%; in the assay with Rattus norvegicus [13], “Dose-dependent effect”; in the assay on Rattus norvegicus [14] it was 300%. For the same compound, the IC50 in assay [3] (read-out: IC50) was 10.8 nM; in [5] it was above 10000 nM; in [6], above 10000 nM; in assay [7], above 10000 nM; in [12], above 10000 nM; in [8], above 10000 nM. This compound registered an IC50 in assay [10] above 10000 nM.

Take `COc1ncc(C#Cc2ccc(C)cc2)cn1`: in [1] (hek293), the EC50 entry is “Not Active”.

On to `COc1ncc(C#Cc2ccccc2)cn1`, for which the EC50 result in assay [1] (hek293) is given as “Not Active”.

With `CCNc1ncc(C#Cc2ccccc2)cn1`, in assay [1] (hek293), the EC50 entry was “Not Active”.

With `COc1ncc(C#Cc2cccc(C)c2)cn1`, in [1] (hek293), the EC50 entry was “Not Active”.

Take `Cc1ccc(C#Cc2cnc(C)nc2)cc1`: the EC50 result in [1] (hek293) is reported as “Not Active”.

As to `CCc1ncc(C#Cc2ccc(C)cc2)cn1`, in [1] (hek293), the EC50 result is reported as “Not Active”.

Turning to `CSc1ncc(C#Cc2ccccc2)cn1`, the fold change (FC) in [2] came out at 11. The EC50 in assay [1] (read-out: EC50) came out at 120 nM.

As for `CSc1ncc(C#Cc2ccc(C)cc2)cn1`, the concentration giving a half-maximal response (EC50) result in assay [1] (hek293) is listed as “Not Active”.

As to `C(#Cc1ncccn1)c1ccccc1`, in [11], the Activity was determined as 100%. In addition, in assay [3] (read-out: IC50), the IC50 was found to be 195 nM.

Consider `CCNc1ncc(C#Cc2ccc(C)cc2)cn1`, for which the EC50 entry in [1] (hek293) is reported as “Not Active”.

Regarding `Cc1ccc(C#Cc2cncnc2)cc1`, the fold change (FC) in assay [2] worked out at 4.2.

For the compound `CSc1ncc(C#Cc2cccc(C)c2)cn1`, the EC50 result in assay [1] (hek293) was “Not Active”.

As for `Cc1cccc(C#Cc2cncnc2)c1`, in [3] (read-out: IC50), the IC50 is 7.5 nM.

Turning to `CCNc1ncc(C#Cc2cccc(C)c2)cn1`, the EC50 entry in assay [1] (hek293) is given as “Not Active”.

For `CCOc1ncc(C#Cc2cccc(C)c2)cn1`, the Activity in [11] was found to be 100%. Besides, the IC50 in [3] (read-out: IC50) amounted to 21.1 nM.

With `CCOc1ncc(C#Cc2ccc(C)cc2)cn1`, the IC50 entry in assay [3] (hek293) is “Not Active”.

As to `CCOc1ncc(C#Cc2ccccc2)cn1`, the IC50 result in assay [3] (hek293) was “Not Active”.

In the case of `CCc1ncc(C#Cc2ccccc2)cn1`, in [1] (hek293), the EC50 result is listed as “Not Active”.

For the origin of these results see ChEMBL document CHEMBL1137787 (J Med Chem, 2009).
